{
  "source": "ChEMBL document CHEMBL3046030",
  "about": "“Implementation of bio-fungicides and seed treatment in organic rice cv. KDML 105 farming” (2009)",
  "assay_type_in_all_cases": "functional",
  "key": {"Nigrospora [1]": {"test_system": "Nigrospora", "experiment": "Antifungal activity against Nigrospora sp. at 0.25%"}, "Rhizoctonia solani [2]": {"test_system": "Rhizoctonia solani", "experiment": "Antifungal activity against Rhizoctonia solani assessed as inhibition of spore germination at 0.5% after 24 hr by compound microscopy", "procedure,_shortened": "(§1)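 R. solani grown 3 days at 25±2°C in aqueous PDA, rinsed three times with distilled water, then held 2 days to induce spores. Suspension set to about 10^6 cfu/mL by hemacytometer and spread on a thin PDA layer on slides. Watch glass held extract/oil (0.10–1.00% v/v) or sterile water control. Moist sealed chamber, 24 h, 25±2°C; encysted spores counted at x100; % inhibition versus control.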"}, "Aspergillus flavus [3]": {"test_system": "Aspergillus flavus", "experiment": "Antifungal activity against Aspergillus flavus at 0.25%"}, "Curvularia [4]": {"test_system": "Curvularia", "experiment": "Antifungal activity against Curvularia sp. at 1%"}, "Aspergillus flavus [5]": {"test_system": "Aspergillus flavus", "experiment": "Antifungal activity against Aspergillus flavus assessed as inhibition of spore germination at 0.10% after 24 hr by compound microscopy"}, "Curvularia [6]": {"test_system": "Curvularia", "experiment": "Antifungal activity against Curvularia sp. assessed as inhibition of spore germination at 1% after 24 hr by compound microscopy"}, "Aspergillus niger [7]": {"test_system": "Aspergillus niger", "experiment": "Antifungal activity against Aspergillus niger assessed as inhibition of spore germination at 0.25% after 24 hr by compound microscopy"}, "Curvularia [8]": {"test_system": "Curvularia", "experiment": "Antifungal activity against Curvularia sp. assessed as inhibition of spore germination at 0.25% after 24 hr by compound microscopy"}, "Rhizoctonia solani [9]": {"test_system": "Rhizoctonia solani", "experiment": "Antifungal activity against Rhizoctonia solani at 0.25%"}, "Rhizoctonia solani [10]": {"test_system": "Rhizoctonia solani", "experiment": "Antifungal activity against Rhizoctonia solani assessed as inhibition of spore germination at 0.10% after 24 hr by compound microscopy", "procedure,_shortened": "(§2)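 Spores were raised by growing the fungus 3 days at 25±2°C in aqueous PDA, rinsing the mycelium three times in distilled water, and holding it 2 more days. The suspension was adjusted to about 10^6 cfu/mL by hemacytometer and spread on slides carrying a thin PDA layer. An open watch glass held plant extract or essential oil (0.10–1.00% v/v), or sterile water as control. Slides were sealed in moist dishes for 24 h at 25±2°C. Encysted spores were counted at x100, and % inhibition was calculated against control.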"}, "Aspergillus flavus [11]": {"test_system": "Aspergillus flavus", "experiment": "Antifungal activity against Aspergillus flavus assessed as inhibition of spore germination at 0.25% after 24 hr by compound microscopy"}, "Rhizoctonia solani [12]": {"test_system": "Rhizoctonia solani", "experiment": "Antifungal activity against Rhizoctonia solani assessed as inhibition of spore germination at 1% after 24 hr by compound microscopy", "procedure,_shortened": "as §1"}, "Bipolaris oryzae [13]": {"test_system": "Bipolaris oryzae", "experiment": "Antifungal activity against Bipolaris oryzae at 1%"}, "Nigrospora [14]": {"test_system": "Nigrospora", "experiment": "Antifungal activity against Nigrospora sp. at 1%"}, "Aspergillus niger [15]": {"test_system": "Aspergillus niger", "experiment": "Antifungal activity against Aspergillus niger assessed as inhibition of spore germination at 0.10% after 24 hr by compound microscopy"}, "Bipolaris oryzae [16]": {"test_system": "Bipolaris oryzae", "experiment": "Antifungal activity against Bipolaris oryzae at 0.25%"}, "Alternaria solani [17]": {"test_system": "Alternaria solani", "experiment": "Antifungal activity against Alternaria solani at 1%"}, "Aspergillus niger [18]": {"test_system": "Aspergillus niger", "experiment": "Antifungal activity against Aspergillus niger assessed as inhibition of spore germination at 1% after 24 hr by compound microscopy"}, "Fusarium verticillioides [19]": {"test_system": "Fusarium verticillioides", "experiment": "Antifungal activity against Fusarium verticillioides at 0.25%"}, "Curvularia [20]": {"test_system": "Curvularia", "experiment": "Antifungal activity against Curvularia sp. at 0.25%"}, "Fusarium verticillioides [21]": {"test_system": "Fusarium verticillioides", "experiment": "Antifungal activity against Fusarium verticillioides assessed as inhibition of spore germination at 0.10% after 24 hr by compound microscopy", "procedure,_shortened": "as §2"}, "Alternaria solani [22]": {"test_system": "Alternaria solani", "experiment": "Antifungal activity against Alternaria solani at 0.25%"}, "Alternaria solani [23]": {"test_system": "Alternaria solani", "experiment": "Antifungal activity against Alternaria solani assessed as inhibition of spore germination at 1% after 24 hr by compound microscopy", "procedure,_shortened": "as §2"}, "Fusarium verticillioides [24]": {"test_system": "Fusarium verticillioides", "experiment": "Antifungal activity against Fusarium verticillioides assessed as inhibition of spore germination at 1% after 24 hr by compound microscopy", "procedure,_shortened": "as §2"}, "Curvularia [25]": {"test_system": "Curvularia", "experiment": "Antifungal activity against Curvularia sp. assessed as inhibition of spore germination at 0.5% after 24 hr by compound microscopy"}, "Alternaria solani [26]": {"test_system": "Alternaria solani", "experiment": "Antifungal activity against Alternaria solani assessed as inhibition of spore germination at 0.25% after 24 hr by compound microscopy", "procedure,_shortened": "as §2"}, "Aspergillus niger [27]": {"test_system": "Aspergillus niger", "experiment": "Antifungal activity against Aspergillus niger at 0.25%"}, "Aspergillus niger [28]": {"test_system": "Aspergillus niger", "experiment": "Antifungal activity against Aspergillus niger assessed as inhibition of spore germination at 0.5% after 24 hr by compound microscopy"}, "Rhizoctonia solani [29]": {"test_system": "Rhizoctonia solani", "experiment": "Antifungal activity against Rhizoctonia solani at 1%"}, "Aspergillus flavus [30]": {"test_system": "Aspergillus flavus", "experiment": "Antifungal activity against Aspergillus flavus at 1%"}, "Aspergillus niger [31]": {"test_system": "Aspergillus niger", "experiment": "Antifungal activity against Aspergillus niger at 1%"}, "Colletotrichum": {"test_system": "Colletotrichum", "experiment": "Antifungal activity against Colletotrichum sp. at 1%"}, "Fusarium verticillioides [32]": {"test_system": "Fusarium verticillioides", "experiment": "Antifungal activity against Fusarium verticillioides assessed as inhibition of spore germination at 0.5% after 24 hr by compound microscopy", "procedure,_shortened": "as §2"}, "Fusarium verticillioides [33]": {"test_system": "Fusarium verticillioides", "experiment": "Antifungal activity against Fusarium verticillioides assessed as inhibition of spore germination at 0.25% after 24 hr by compound microscopy", "procedure,_shortened": "as §2"}, "Aspergillus flavus [34]": {"test_system": "Aspergillus flavus", "experiment": "Antifungal activity against Aspergillus flavus assessed as inhibition of spore germination at 0.5% after 24 hr by compound microscopy"}, "Aspergillus flavus [35]": {"test_system": "Aspergillus flavus", "experiment": "Antifungal activity against Aspergillus flavus assessed as inhibition of spore germination at 1% after 24 hr by compound microscopy"}, "Rhizoctonia solani [36]": {"test_system": "Rhizoctonia solani", "experiment": "Antifungal activity against Rhizoctonia solani assessed as inhibition of spore germination at 0.25% after 24 hr by compound microscopy", "procedure,_shortened": "as §1"}, "Alternaria solani [37]": {"test_system": "Alternaria solani", "experiment": "Antifungal activity against Alternaria solani assessed as inhibition of spore germination at 0.10% after 24 hr by compound microscopy", "procedure,_shortened": "as §2"}, "Curvularia [38]": {"test_system": "Curvularia", "experiment": "Antifungal activity against Curvularia sp. assessed as inhibition of spore germination at 0.10% after 24 hr by compound microscopy"}, "Alternaria solani [39]": {"test_system": "Alternaria solani", "experiment": "Antifungal activity against Alternaria solani assessed as inhibition of spore germination at 0.5% after 24 hr by compound microscopy", "procedure,_shortened": "as §2"}, "Fusarium verticillioides [40]": {"test_system": "Fusarium verticillioides", "experiment": "Antifungal activity against Fusarium verticillioides at 1%"}},
  "data": [
    {"molecule": "C=CCc1ccc(O)c(OC)c1", "note": "[EUGENOL]", "values": [
      {"measurement": "inhibition (INH)", "setting": "Nigrospora [1]", "value": 50.04, "unit": "%"},
      {"measurement": "growth inhibition (GI)", "setting": "Rhizoctonia solani [2]", "value": 100, "unit": "%"},
      {"measurement": "inhibition (INH)", "setting": "Aspergillus flavus [3]", "value": 44.22, "unit": "%"},
      {"measurement": "inhibition (INH)", "setting": "Curvularia [4]", "value": 97.04, "unit": "%"},
      {"measurement": "growth inhibition (GI)", "setting": "Aspergillus flavus [5]", "value": 54, "unit": "%"},
      {"measurement": "growth inhibition (GI)", "setting": "Curvularia [6]", "value": 100, "unit": "%"},
      {"measurement": "growth inhibition (GI)", "setting": "Aspergillus niger [7]", "value": 65.6, "unit": "%"},
      {"measurement": "growth inhibition (GI)", "setting": "Curvularia [8]", "value": 85.39, "unit": "%"},
      {"measurement": "inhibition (INH)", "setting": "Rhizoctonia solani [9]", "value": 100, "unit": "%"},
      {"measurement": "growth inhibition (GI)", "setting": "Rhizoctonia solani [10]", "value": 93.53, "unit": "%"},
      {"measurement": "growth inhibition (GI)", "setting": "Aspergillus flavus [11]", "value": 65.6, "unit": "%"},
      {"measurement": "growth inhibition (GI)", "setting": "Rhizoctonia solani [12]", "value": 100, "unit": "%"},
      {"measurement": "inhibition (INH)", "setting": "Bipolaris oryzae [13]", "value": 100, "unit": "%"},
      {"measurement": "inhibition (INH)", "setting": "Nigrospora [14]", "value": 98.23, "unit": "%"},
      {"measurement": "growth inhibition (GI)", "setting": "Aspergillus niger [15]", "value": 37.59, "unit": "%"},
      {"measurement": "inhibition (INH)", "setting": "Bipolaris oryzae [16]", "value": 86.98, "unit": "%"},
      {"measurement": "inhibition (INH)", "setting": "Alternaria solani [17]", "value": 100, "unit": "%"},
      {"measurement": "growth inhibition (GI)", "setting": "Aspergillus niger [18]", "value": 100, "unit": "%"},
      {"measurement": "inhibition (INH)", "setting": "Fusarium verticillioides [19]", "value": 100, "unit": "%"},
      {"measurement": "inhibition (INH)", "setting": "Curvularia [20]", "value": 50.04, "unit": "%"},
      {"measurement": "growth inhibition (GI)", "setting": "Fusarium verticillioides [21]", "value": 21.88, "unit": "%"},
      {"measurement": "inhibition (INH)", "setting": "Alternaria solani [22]", "value": 100, "unit": "%"},
      {"measurement": "growth inhibition (GI)", "setting": "Alternaria solani [23]", "value": 100, "unit": "%"},
      {"measurement": "growth inhibition (GI)", "setting": "Fusarium verticillioides [24]", "value": 100, "unit": "%"},
      {"measurement": "growth inhibition (GI)", "setting": "Curvularia [25]", "value": 100, "unit": "%"},
      {"measurement": "growth inhibition (GI)", "setting": "Alternaria solani [26]", "value": 24.16, "unit": "%"},
      {"measurement": "inhibition (INH)", "setting": "Aspergillus niger [27]", "value": 70.58, "unit": "%"},
      {"measurement": "growth inhibition (GI)", "setting": "Aspergillus niger [28]", "value": 100, "unit": "%"},
      {"measurement": "inhibition (INH)", "setting": "Rhizoctonia solani [29]", "value": 100, "unit": "%"},
      {"measurement": "inhibition (INH)", "setting": "Aspergillus flavus [30]", "value": 100, "unit": "%"},
      {"measurement": "inhibition (INH)", "setting": "Aspergillus niger [31]", "value": 100, "unit": "%"},
      {"measurement": "inhibition (INH)", "setting": "Colletotrichum", "value": 100, "unit": "%"},
      {"measurement": "growth inhibition (GI)", "setting": "Fusarium verticillioides [32]", "value": 100, "unit": "%"},
      {"measurement": "growth inhibition (GI)", "setting": "Fusarium verticillioides [33]", "value": 74.11, "unit": "%"},
      {"measurement": "growth inhibition (GI)", "setting": "Aspergillus flavus [34]", "value": 100, "unit": "%"},
      {"measurement": "growth inhibition (GI)", "setting": "Aspergillus flavus [35]", "value": 100, "unit": "%"},
      {"measurement": "growth inhibition (GI)", "setting": "Rhizoctonia solani [36]", "value": 100, "unit": "%"},
      {"measurement": "growth inhibition (GI)", "setting": "Alternaria solani [37]", "value": 14.41, "unit": "%"},
      {"measurement": "growth inhibition (GI)", "setting": "Curvularia [38]", "value": 44.94, "unit": "%"},
      {"measurement": "growth inhibition (GI)", "setting": "Alternaria solani [39]", "value": 65.68, "unit": "%"},
      {"measurement": "inhibition (INH)", "setting": "Fusarium verticillioides [40]", "value": 100, "unit": "%"}
    ]}
  ]
}
